Test results published in ChEMBL document CHEMBL3734693, “Discovery of potent, selective, and orally bioavailable inhibitors of interleukin-1 receptor-associate kinase-4” (Bioorg Med Chem Lett, 2015).
pIC50, pKi: −log10 of the molar value. Values after ≈ are worked out from the molar mass of the structure shown.

Legend:
[1] = biological target: T1, Interleukin-1 receptor-associated kinase 4 (Homo sapiens, UniProt Q9NWZ3); assay: Inhibition of recombinant full length IRAK-4 (unknown origin) using the biotinylated substrate RRRVTSPARRS by chemiluminescent ELISA
T1 sequence (Q9NWZ3 whole entry): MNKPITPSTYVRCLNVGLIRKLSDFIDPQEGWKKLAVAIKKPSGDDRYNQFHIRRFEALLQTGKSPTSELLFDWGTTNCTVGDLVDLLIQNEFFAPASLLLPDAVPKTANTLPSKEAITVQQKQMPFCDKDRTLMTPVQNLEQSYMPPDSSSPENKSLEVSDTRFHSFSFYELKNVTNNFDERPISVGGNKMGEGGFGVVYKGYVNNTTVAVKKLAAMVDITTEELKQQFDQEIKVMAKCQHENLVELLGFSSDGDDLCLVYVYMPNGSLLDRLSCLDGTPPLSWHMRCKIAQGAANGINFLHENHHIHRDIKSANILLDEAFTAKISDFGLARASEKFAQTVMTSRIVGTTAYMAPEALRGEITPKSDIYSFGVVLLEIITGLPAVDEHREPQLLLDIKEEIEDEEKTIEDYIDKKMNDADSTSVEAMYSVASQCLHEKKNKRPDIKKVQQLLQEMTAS

[2] = Half-life in rat at 0.5 mg/kg, iv and 2 mg/kg, po; type: ADME, organism-based; conditions: in vivo
Procedure, shortened: (§1)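 Rats were given the compound intravenously at 0.5 mg/kg and orally at 2.0 mg/kg. Clearance, half-life, AUC and oral bioavailability were determined from these two dosings.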

Rattus norvegicus = assay: AUC in rat at 0.5 mg/kg, iv and 2 mg/kg, po; type: ADME, organism-based; conditions: in vivo; procedure, shortened: as §1
[3] = biological target: Interleukin-1 receptor-associated kinase 1 (Homo sapiens, UniProt P51617); assay: Inhibition of IRAK-1 (unknown origin)
[4] = Inhibition of Interleukin-1 induced Nuclear factor-kappa-B activation in primary human monocyte by electrophoretic mobility shift assay
[5] = biological target: T2, Mitogen-activated protein kinase kinase kinase 7 (Homo sapiens, UniProt O43318); assay: Inhibition of TAK1 (unknown origin)
T2 sequence (O43318 whole entry): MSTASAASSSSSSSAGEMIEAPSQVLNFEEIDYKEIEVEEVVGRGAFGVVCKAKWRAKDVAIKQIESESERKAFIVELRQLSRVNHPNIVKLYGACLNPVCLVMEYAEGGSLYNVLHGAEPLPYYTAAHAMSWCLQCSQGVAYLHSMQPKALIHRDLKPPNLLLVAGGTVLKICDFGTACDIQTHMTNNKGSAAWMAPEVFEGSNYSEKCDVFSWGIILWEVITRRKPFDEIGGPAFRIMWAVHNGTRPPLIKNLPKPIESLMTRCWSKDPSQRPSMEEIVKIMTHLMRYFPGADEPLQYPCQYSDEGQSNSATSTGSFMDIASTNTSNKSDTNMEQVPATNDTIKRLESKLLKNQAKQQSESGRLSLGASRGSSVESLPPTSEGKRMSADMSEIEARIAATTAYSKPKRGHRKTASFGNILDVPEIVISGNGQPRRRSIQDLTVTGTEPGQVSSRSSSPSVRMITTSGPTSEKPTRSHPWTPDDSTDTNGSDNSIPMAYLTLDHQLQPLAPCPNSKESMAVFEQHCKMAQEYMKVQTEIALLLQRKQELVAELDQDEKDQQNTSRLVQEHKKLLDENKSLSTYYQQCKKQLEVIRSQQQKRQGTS

[6] = Oral bioavailability in rat at 2 mg/kg; type: ADME, organism-based; conditions: in vivo; procedure, shortened: as §1
[7] = Clearance in rat at 0.5 mg/kg, iv and 2 mg/kg, po; type: ADME, organism-based; conditions: in vivo; procedure, shortened: as §1
Homo sapiens [8] = species: Homo sapiens; assay: Ratio of Ki for TAK1 (unknown origin) to Ki for recombinant full length IRAK-4 (unknown origin)
Homo sapiens [9] = species: Homo sapiens; assay: Ratio of Ki for IRAK-1 (unknown origin) to Ki for recombinant full length IRAK-4 (unknown origin)
[10] = Permeability of the compound; type: ADME; conditions: not told; read-out: permeability
[11] = Solubility of the compound at pH 7.4; type: physicochemical; conditions: buffer
Homo sapiens [12] = species: Homo sapiens; assay: Selectivity for recombinant IRAK-4 (unknown origin) over Akt1 (unknown origin)
Homo sapiens [13] = species: Homo sapiens; assay: Selectivity for recombinant IRAK-4 (unknown origin) over CDK2 (unknown origin)
Homo sapiens [14] = species: Homo sapiens; assay: Selectivity for recombinant IRAK-4 (unknown origin) over PKA (unknown origin)
Homo sapiens [15] = species: Homo sapiens; assay: Selectivity for recombinant IRAK-4 (unknown origin) over PKC (unknown origin)
Homo sapiens [16] = species: Homo sapiens; assay: Selectivity for recombinant IRAK-4 (unknown origin) over LCK (unknown origin)
Homo sapiens [17] = species: Homo sapiens; assay: Selectivity for recombinant IRAK-4 (unknown origin) over EGFRK (unknown origin)
Homo sapiens [18] = species: Homo sapiens; assay: Selectivity for recombinant IRAK-4 (unknown origin) over CaMK (unknown origin)
Homo sapiens [19] = species: Homo sapiens; assay: Selectivity for recombinant IRAK-4 (unknown origin) over pp60SRC (unknown origin)

Chain of Interleukin-1 receptor-associated kinase 1 (P51617 whole entry): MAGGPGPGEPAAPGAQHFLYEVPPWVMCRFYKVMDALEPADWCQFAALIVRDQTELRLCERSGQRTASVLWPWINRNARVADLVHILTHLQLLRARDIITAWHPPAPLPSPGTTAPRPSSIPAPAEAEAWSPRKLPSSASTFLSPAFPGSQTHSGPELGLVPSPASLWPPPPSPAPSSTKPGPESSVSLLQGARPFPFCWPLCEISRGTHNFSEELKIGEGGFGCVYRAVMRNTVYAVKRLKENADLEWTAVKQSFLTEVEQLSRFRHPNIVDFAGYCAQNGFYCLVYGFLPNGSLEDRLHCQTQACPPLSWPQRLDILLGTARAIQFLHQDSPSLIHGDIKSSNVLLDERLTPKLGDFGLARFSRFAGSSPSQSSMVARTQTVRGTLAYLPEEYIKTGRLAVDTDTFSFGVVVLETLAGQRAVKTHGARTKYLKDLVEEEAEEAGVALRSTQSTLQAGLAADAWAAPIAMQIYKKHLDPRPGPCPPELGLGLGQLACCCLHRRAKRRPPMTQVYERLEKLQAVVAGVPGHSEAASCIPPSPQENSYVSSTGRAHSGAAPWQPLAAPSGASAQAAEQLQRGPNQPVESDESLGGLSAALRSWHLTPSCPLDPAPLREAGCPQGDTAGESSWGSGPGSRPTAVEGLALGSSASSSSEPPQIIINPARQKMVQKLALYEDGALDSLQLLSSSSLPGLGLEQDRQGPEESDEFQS

pKi [1] | SMILES | pKi [3] | pIC50 [4] | pKi [5] | also measured
8.19 | O=C(Nc1nc2cc(F)ccc2n1[C@H]1CC[C@H](CO)CC1)c1cccc([N+](=O)[O-])c1 | – | – | – | –
9.15 | O=C(Nc1nc2cc(CN3CCCCC3)ccc2n1[C@H]1CC[C@@H](CO)CC1)c1cccc([N+](=O)[O-])c1 | 7.32 | – | 7.52 | half-life [2]: 4.8 h; AUC (Rattus norvegicus): 0.084 µg·h/mL; Ratio Ki (Homo sapiens [8]): 43; bioavailability [6]: 10%; Ratio Ki (Homo sapiens [9]): 68; clearance [7]: 2.4 L/h/kg
9.30 | O=C(Nc1nc2cc(CN3CCCC3=O)ccc2n1[C@H]1CC[C@H](O)CC1)c1cccc([N+](=O)[O-])c1 | – | – | – | Papp [10]: < 10 nm/s; solubility [11]: 0.8 µg/mL (≈ 1.68 µM)
– | CC(C)(C)C(=O)Oc1ccc2c(c1)nc(NC(=O)c1cccc([N+](=O)[O-])c1)n2-c1ccc(CCCO)cc1 | – | – | – | pIC50 [3]: 6.05; pIC50 [1]: 6.82
7.96 | O=C(Nc1nc2cc(CO)ccc2n1[C@H]1CC[C@H](O)CC1)c1cccc([N+](=O)[O-])c1 | – | – | – | Papp [10]: < 10 nm/s; solubility [11]: 4.9 µg/mL (≈ 11.9 µM)
7.41 | O=C(Nc1nc2cc(F)ccc2n1CCCO)c1cccc([N+](=O)[O-])c1 | – | – | – | –
8.11 | O=C(Nc1nc2cc(F)ccc2n1[C@H]1CC[C@@H](CO)C1)c1cccc([N+](=O)[O-])c1 | – | – | – | –
5.35 | O=C(Nc1nc2ccc(F)cc2[nH]1)c1cccc([N+](=O)[O-])c1 | – | – | – | –
7.96 | O=C(Nc1nc2cc(F)ccc2n1[C@H]1CC[C@H](CO)C1)c1cccc([N+](=O)[O-])c1 | – | – | – | –
8.42 | O=C(Nc1nc2cc(CN3CCOCC3)ccc2n1[C@H]1CC[C@H](O)CC1)c1cccc([N+](=O)[O-])c1 | – | – | – | Papp [10]: < 10 nm/s; solubility [11]: 29 µg/mL (≈ 60.5 µM)
8.19 | O=C(Nc1nc2cc(F)ccc2n1[C@H]1CC[C@H](O)CC1)c1cccc([N+](=O)[O-])c1 | – | – | – | –
8.80 | O=C(Nc1nc2cc(F)ccc2n1[C@H]1CC[C@@H](CO)CC1)c1cccc([N+](=O)[O-])c1 | – | – | – | –
8.55 | O=C(Nc1nc2cc(CN3CCCCC3)ccc2n1[C@H]1CC[C@H](O)CC1)c1cccc([N+](=O)[O-])c1 | 7.74 | – | 7.82 | half-life [2]: 2.1 h; Selectivity ratio (Homo sapiens [12]): > 100; Selectivity ratio (Homo sapiens [13]): > 100; AUC (Rattus norvegicus): 0.124 µg·h/mL; Selectivity ratio (Homo sapiens [14]): > 100; Ratio Ki (Homo sapiens [8]): 5.3; Papp [10]: 66 nm/s; Selectivity ratio (Homo sapiens [15]): > 100; Selectivity ratio (Homo sapiens [16]): > 100; bioavailability [6]: 16%; solubility [11]: > 50 µg/mL; Selectivity ratio (Homo sapiens [17]): > 100; Selectivity ratio (Homo sapiens [18]): > 100; Ratio Ki (Homo sapiens [9]): 6.4; clearance [7]: 2.5 L/h/kg; Selectivity ratio (Homo sapiens [19]): > 100

SMILES | pKi [1] | pKi [3] | pIC50 [4] | pKi [5] | also measured
O=C(Nc1nc2cc(CN3CCCCC3)ccc2n1-c1ccccc1)c1cccc(C(F)(F)F)c1 | 8.55 | 6.22 | 6.52 | 5.60 | half-life [2]: 23.7 h; AUC (Rattus norvegicus): 1.02 µg·h/mL; bioavailability [6]: 46%; clearance [7]: 0.54 L/h/kg
O=C(Nc1nc2cc(CN3CCCCC3)ccc2n1[C@H]1CC[C@@H](CO)CC1)c1cccc(C(F)(F)F)c1 | 9.38 | 7.14 | > 7.00 | 6.89 | –
O=C(Nc1nc2ccc(CO)cc2n1[C@H]1CC[C@@H](CO)CC1)c1cccc(C(F)(F)F)c1 | 9.32 | – | > 7.00 | 5.89 | –
CC(C)(C)C(=O)Nc1ccc2c(c1)nc(NC(=O)c1cccc(C(F)(F)F)c1)n2[C@H]1CC[C@@H](CO)CC1 | 9.47 | – | 7.00 | 5.60 | –
O=C(Nc1nc2cc(CN3CCCCC3)ccc2n1-c1ccc(CCO)cc1)c1cccc(C(F)(F)F)c1 | 8.89 | 7.92 | > 7.00 | 6.15 | half-life [2]: 1.3 h; AUC (Rattus norvegicus): 0.175 µg·h/mL; bioavailability [6]: 19%; clearance [7]: 2.2 L/h/kg
O=C(Nc1nc2cc(CN3CCCCC3)ccc2n1-c1ccccc1)c1cccc([N+](=O)[O-])c1 | 8.09 | 6.43 | 7.00 | 6.10 | –
